High-throughput results (PubChem)
Hits are enriched below; roughly 1.9% of the tested compounds scored in any of these assays.
M5 ag = human M5 muscarinic receptor agonists, primary screen, CHO-K1 cells, Fluo-8 calcium fluorescence; hit rate 0.19% among 360,000; activation, % at 3 µM; Muscarinic acetylcholine receptor M5 (Homo sapiens), P08912; CHO-K1 hM5 cells; 0% DMSO wells, 100% maximal acetylcholine response;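 active means activation above the run's mean over test compounds plus 3 SD, cut at about 23% in these data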;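 further: signal is peak over basal fluorescence ratio across the kinetic read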
CHRM4 agonist = human M4 muscarinic receptor agonists, primary screen, CHO-K1 cells, Fluo-8 calcium fluorescence; CHO-K1 hM4/Gqi5; vehicle 0%, full acetylcholine response 100%; activation, % at 3 µM; hit rate 0.14% among 360,000; AID 624127, 2012;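 active means activation above the run mean over all test wells plus 3 SD, cut at about 32% in these data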;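 further: peak over basal fluorescence ratio per well then scaled between controls; 0% = DMSO wells and 100% = acetylcholine at EC100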
Target sequence (P08173 whole entry, looked up): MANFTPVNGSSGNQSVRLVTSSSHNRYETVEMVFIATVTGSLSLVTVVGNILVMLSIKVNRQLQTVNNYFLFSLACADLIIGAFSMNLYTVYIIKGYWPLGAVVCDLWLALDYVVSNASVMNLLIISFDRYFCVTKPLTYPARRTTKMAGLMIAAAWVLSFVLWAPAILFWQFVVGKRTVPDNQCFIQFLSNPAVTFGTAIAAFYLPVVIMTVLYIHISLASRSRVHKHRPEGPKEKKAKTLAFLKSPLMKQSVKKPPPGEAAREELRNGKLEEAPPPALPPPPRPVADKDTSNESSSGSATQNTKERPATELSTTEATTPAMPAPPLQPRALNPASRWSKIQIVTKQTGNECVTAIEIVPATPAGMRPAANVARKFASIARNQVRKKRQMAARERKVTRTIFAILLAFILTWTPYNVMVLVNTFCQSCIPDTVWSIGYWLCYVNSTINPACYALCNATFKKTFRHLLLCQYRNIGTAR
M5 PAM = human M5 muscarinic receptor positive allosteric modulators, primary screen, CHO-K1 cells, Fluo-8 calcium fluorescence. Muscarinic acetylcholine receptor M5 (Homo sapiens), P08912. CHO-K1 hM5, ACh EC20 PAM; 0% = ACh EC20, 100% = ACh EC100. activation, % at 3 µM. hit rate 0.3% among 360,000. AID 624038, 2012;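 active means activation above the run cutoff, the mean activation of all test compounds plus 3 SD, cut at about 18% in these data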
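Replicates: One well per compound, no replicates | System: Human M5 receptor in CHO-K1 cells | Benchmarks: Low control EC20 acetylcholine (0%), high control EC100 acetylcholine (100%) | Probe or stimulus: Acetylcholine, EC20 level | Times: Fluo-8 loading 80 min at 37 °C plus 30 min room temperature | Signal: Intracellular calcium via Fluo-8 fluorescence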
CHRM5 antagonist = human M5 muscarinic receptor antagonists, primary screen, CHO cells, Fluo-8 calcium fluorescence; inhibition, % at 3 µM; hit rate 0.59% among 360,000; CHO-hM5 cells, ACh EC80; AID 624040, 2012;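 active means inhibition above a per-plate cutoff, the mean of that plate's test compounds plus 3 SD, cut at about 27% in these data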;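 further: 0% = acetylcholine EC80 with DMSO and 100% = DMSO without agonist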
CHRM4 antagonist = human M4 muscarinic receptor antagonists, primary screen, CHO cells, Fluo-8 calcium fluorescence; hit rate 0.73% among 360,000; Muscarinic acetylcholine receptor M4 (Homo sapiens), P08173; CHO-hM4 cells, ACh EC80; AID 624125, 2012; inhibition, % at 3 µM;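 active means inhibition above its plate's cutoff, the mean inhibition of sample wells plus 3 SD, cut at about 27% in these data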;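 further: 0% = acetylcholine EC80 with DMSO and 100% = DMSO without agonist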
CHRM4 PAM = human M4 muscarinic receptor positive allosteric modulators, primary screen, CHO-K1 cells, Fluo-8 calcium fluorescence. Muscarinic acetylcholine receptor M4 (Homo sapiens), P08173. CHO-K1 hM4/Gqi5, ACh EC20; 0% = ACh EC20, 100% = maximal ACh. activation, % at 3 µM. hit rate 0.4% among 360,000. AID 624126, 2012;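 active means activation above its plate's cutoff, the mean activation of sample wells plus 3 SD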
* = called active by the depositor.

SMILES	M5 ag	CHRM4 agonist	M5 PAM	CHRM5 antagonist	CHRM4 antagonist	CHRM4 PAM
Cc1ccccc1NC(=O)CSc1[nH]c(=O)cc(C)c1C#N	5	3	3	-3	-1	-2
O=C(NCc1nnc2c3ccccc3c(-c3ccccc3)nn12)c1ccccc1Cl	0	0	-10	7	4	4
Cc1cc(C)cc(C(=O)NCC(=O)OCC(=O)NCC(F)(F)F)c1	1	1	18*	-9	12	2
O=[N+]([O-])c1ccc(N2CCN(C(=S)Nc3ccc(F)cc3F)CC2)cc1	7	15	-23	34*	12	-16
CCCCN(CCCC)c1cn[nH]c(=O)c1Cl	-13	-1	-26	11	43*	-13
CC1CCCCN1CC(=O)NC(c1ccccc1)c1ccccc1 (stereo not drawn)	-10	-1	-10	9	8	-19
Cc1ccccc1OCCn1cnc2c(N)ncnc21	3	5	-3	4	2	16*
COc1ccc2c(c1)nc(SCC(=O)c1cccs1)n2C	-1	2	1	7	6	14
Cc1[nH]c2ccccc2c1/C=N/NC(=O)c1cccc([N+](=O)[O-])c1	-2	3	-5	8	3	1
CSc1ccc(NC(=O)N2CCN(c3nc4ccccc4s3)CC2)cc1	2	6	-8	10	5	0
Cc1cccc(N2CCN(C(=S)NCCc3ccccc3)CC2)c1C	1	1	-4	6	6	-5
COC(=O)N(C)C[C@H]1OCc2cnnn2CCCC(=O)N([C@@H](C)CO)C[C@@H]1C	2	1	0	-5	-5	4
CCCCn1cnc2c1c(=O)[nH]c(=O)n2CCCC	-4	2	19*	-2	6	6
CCn1nc(NS(=O)(=O)c2ccc([N+](=O)[O-])cc2)c2cc3cc(C)ccc3nc21	0	0	7	-6	6	-2
COc1ccc(Cc2nnc(NC(=O)CSc3ccccc3)s2)cc1	5	3	1	2	5	5
CCn1c(SCC(=O)Nc2nccs2)nnc1C1CC1	-2	0	4	-3	-2	25*
CC1CCCCN1C(=O)CSc1nc(N)nc(N)n1 (stereo not drawn)	0	1	-4	10	-6	26*
CC(C)(C)[C@H]1C=C(C(=O)N2CCN(Cc3ccc4c(c3)OCO4)CC2)O[C@@H](OCCCCO)C1	5	1	20*	-24	-2	4
O=C1CN(c2ccccc2Cl)C(=O)CN1c1ccccc1Cl	-3	0	-2	6	10	-4
COc1ccc(-c2ccc(SCC(=O)NCc3ccc4c(c3)OCO4)nn2)cc1OC	-3	7	-3	1	-10	-5
CC1(C)Cc2c(sc(NC(=O)c3ccc(C(=O)c4ccccc4)cc3)c2C(N)=O)C(C)(C)N1	-6	16	-8	32*	10	0
CCc1cccc(NC(=O)C2CCN(c3ncnc4sc(C)c(C)c34)CC2)c1	-3	10	-36	9	12	20
Cc1cc(C(=O)OCC(=O)N2CCOCC2)c2ccccc2n1	-3	1	-5	-4	-10	19*
CCCCC(=O)OCC(=O)C1(O)Cc2c(O)c3c(c(O)c2C(OC2CC(NC(=O)C(F)(F)F)C(O)C(C)O2)C1)C(=O)c1c(OC)cccc1C3=O (stereo not drawn)	33*	13	-22	40*	23	-5
CC(C)CN1Cc2ccccc2Oc2cc(Br)ccc2S1(=O)=O	22	9	12	1	-8	25*
C[C@H](NC(=O)[C@@H]1Cc2ccccc2CN1)C(=O)NC1CCCCC1	-6	1	-2	-4	-8	8
